Compound activity from PubChem BioAssay.
Compounds with a hit are over-represented: about 6.8% of the library has one in this group of screens.
MKP-1 inh – MKP-1 phosphatase inhibitors, primary screen, biochemical, in vitro. Dual specificity protein phosphatase 1 (Homo sapiens), P28562. recombinant MKP-1, OMFP hydrolysis fluorescence. inhibition, %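 (compounds tested at a single concentration somewhere between 10 and 100 µM)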. 65,000 compounds, 0.15% hits;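 active means inhibition above about 50%, limit read from the data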;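 further: 0% = DMSO max control wells and 100% = wells with enzyme stopped by NaOH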
M1 antag – antagonists of rat M1 muscarinic receptor. Muscarinic acetylcholine receptor M1 (Rattus norvegicus), P08482. CHO-M1 cells, Fluo-4 calcium, ACh EC80 antagonist mode; stronger effect = lower value. B-score at 10 µM. 64,000 compounds, 3.4% hits. AID 628, 2007;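 active means calcium fluorescence response, raw or row-and-column corrected B-score, differing from the plate sample mean either way at a set confidence level, mostly lower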
M1 agonist – M1 muscarinic receptor agonists, primary screen, CHO-M1 cells, Fluo-4 calcium, agonist mode; AID 626, 2007; 64,000 compounds, 3% hits; B-score at 10 µM; Muscarinic acetylcholine receptor M1; Fluo-4 calcium fluorescence; stronger effect = higher value;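 active means fluorescence rise, raw or as B-score row- and column-corrected plate score, outside the 99.7% band of its plate's samples, either direction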
Cdc25B block – inhibitors of Cdc25B phosphatase catalytic domain, primary screen, biochemical, OMFP fluorescence. M-phase inducer phosphatase 2 (Homo sapiens), P30305. recombinant Cdc25B, OMFP fluorescence Ex485/Em525. inhibition, %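 (compounds tested at 10 µM final in the well)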. 65,000 compounds, 0.1% hits; in the data active means inhibition above about 50%
Target sequence (P30305 whole entry, looked up, the tested form may be a part): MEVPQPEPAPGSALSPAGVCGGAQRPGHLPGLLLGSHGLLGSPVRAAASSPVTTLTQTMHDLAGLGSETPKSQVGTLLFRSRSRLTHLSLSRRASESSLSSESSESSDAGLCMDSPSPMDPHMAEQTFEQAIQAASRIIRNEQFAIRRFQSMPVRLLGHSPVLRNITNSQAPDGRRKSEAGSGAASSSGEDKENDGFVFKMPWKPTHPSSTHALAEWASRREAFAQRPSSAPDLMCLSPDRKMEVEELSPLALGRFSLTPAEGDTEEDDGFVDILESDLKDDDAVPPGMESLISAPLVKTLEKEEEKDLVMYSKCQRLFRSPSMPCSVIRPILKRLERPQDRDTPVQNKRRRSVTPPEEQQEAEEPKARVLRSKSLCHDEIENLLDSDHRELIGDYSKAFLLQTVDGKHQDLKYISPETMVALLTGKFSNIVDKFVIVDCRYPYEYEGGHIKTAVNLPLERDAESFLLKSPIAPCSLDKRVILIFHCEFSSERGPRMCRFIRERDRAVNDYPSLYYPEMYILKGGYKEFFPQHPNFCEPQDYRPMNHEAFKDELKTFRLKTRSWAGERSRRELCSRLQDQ
HER2 expr 66K – inhibitors of Her2 protein expression, primary screen, SKBR-3 cells, AlphaScreen, 66K library; Receptor tyrosine-protein kinase erbB-2 (Homo sapiens), P04626; SKBR-3 HER2 protein level, 18-24 h; stronger effect = lower value; HER2 level % of control, % at 10 µM; 65,000 compounds, 0.69% hits; AID 645, 2007;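 active means HER2 level under 5% of the carrier-only control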;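 further: 100% = DMSO carrier and 0% = 500 nM PU-H71 HSP90 inhibitor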
HEK293 NFkB inh – inhibitors of PMA/ionomycin-induced NF-kB reporter, primary screen, antigen receptor NF-kB inhibitor project, cell-based, HEK-293 luciferase reporter, luminescence; HEK-293 NF-kB luciferase reporter; inhibition, % at 3 µM; 62,000 compounds, 0.21% hits; AID 465, 2006;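 active means inhibition above the mean of all tested compounds plus 3 SD, cut at about 40% in these data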;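 further: 0% = stimulated DMSO wells and 100% = 10 µM reference inhibitor 5653914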
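Reagent: PMA plus ionomycin mix as NF-kB-activating stimulus. Assay system: NF-kB luciferase reporter HEK-293 cells. Technique: luminescence from luciferase substrate reagent. Incubation: 1 h compound pre-incubation, 16 h PMA/ionomycin at 37 °C. Benchmarks: DMSO only as uninhibited control, 10 µM reference inhibitor as full inhibition. Repeats: tested once.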
An asterisk follows results filed as active; nt = no result given.

SMILES | MKP-1 inh | M1 antag | M1 agonist | Cdc25B block | HER2 expr 66K | HEK293 NFkB inh
O=C1CC(c2ccc(F)cc2)CC(O)=C1C=NCCN1CCN(C(=O)Nc2ccccc2)CC1 (configuration not stated) | 4 | -0.71 | 1.7 | 3 | 78 | -2
CCOC(=O)CCC(=O)N1CCNC(=O)C1 | nt | 2.2* | 0.72 | nt | nt | nt
CC1(C)Cc2nc(N)c(C(=O)NCCO)cc2CO1 | -10 | 6.6* | 0.94 | -4 | 85 | nt
COc1ccc(CCNC(=O)COc2ccc(S(=O)(=O)N3CCOCC3)cc2)cc1 | 4 | 0.27 | 0.3 | -8 | 107 | 2
Nc1cccc2c1C(=O)N(c1ccccc1)C2=O | 5 | -0.37 | 70* | -9 | 64 | 18
CCCCn1c(SCC(=O)N2CCCc3ccccc32)nc2c1c(=O)n(C)c(=O)n2C | 24 | -0.034 | 9.7* | -6 | 87 | 12
COc1ccc(C2N(c3cc(Cl)ccc3OC)C(=O)C3CCCN32)cc1OC (configuration not stated) | -6 | 0.071 | 0.00069 | -3 | 105 | 12
c1ccc(Sc2nc(N3CCCCC3)nc(N3CCCCC3)n2)nc1 | -1 | 2.1* | 0.48 | -2 | nt | nt
O=C(c1cccs1)c1ccc(-c2cccs2)s1 | 9 | -0.73 | -0.16 | 11 | -2.5* | -42
COc1ccc2cc(C3(C)NC(=O)NC3=O)ccc2c1 (configuration not stated) | -1 | 2.4* | 0.37 | 5 | 112 | 9
Cc1c(-c2ccccc2)sc(N)c1C(=O)N1CCOCC1 | 2 | 0.28 | 0.79 | -4 | 118 | 11
COC(=O)Nc1nnc(CCc2ccccc2)s1 | -8 | 0.54 | 0.031 | 1 | 87 | 7
Cc1ccc(-n2nnnc2SCc2nnc(-c3ccccc3Br)o2)c(C)c1 | 26 | -0.61 | -0.61 | -9 | 106 | -6
CCOC(=O)C(NC(=O)CC)(Nc1sc2c(c1C(=O)OC)CCN(C)C2)C(F)(F)F (configuration not stated) | 7 | 0.23 | -0.32 | 2 | 112 | 21
CC(=O)c1coc2ccc(OCCN3CCCCC3)cc12 | 6 | -0.48 | 0.089 | -7 | 126 | 12
O=C(NCCCN1CCN(c2cccc(Cl)c2)CC1)c1ccc(N2CCCC2=O)cc1 | -9 | -0.0049 | 0.7 | -5 | 54 | 17
CCCCCN=Cc1c(C)[nH]n(-c2nc3ccccc3s2)c1=O | 15 | -0.045 | -0.022 | -1 | -20* | -23
CCn1c(C)nc2cc(S(=O)(=O)N3CCCC3)ccc21 | 3 | -1.5 | 3.8 | 6 | 116 | 17
CCCCCCN=CC1=C(O)C(C(=O)OC)C(C)(C)CC1=O (configuration not stated) | 11 | 0.52 | -0.76 | -12 | 72 | nt
CN1CCN(Cc2nc(N)nc(Nc3ccc4c(c3)OCCO4)n2)CC1 | 28 | 1.3* | 0.29 | -1 | 123 | 4
COc1ccc(-c2nnc(SCC(=O)c3cc(C)n(Cc4cccs4)c3C)o2)cc1 | 22 | 0.94 | -0.63 | -9 | 52 | 5
CC(OC(=O)c1ccco1)C(=O)NCc1cccs1 (configuration not stated) | 0 | 0.55 | -0.2 | 5 | 94 | 1
COC(=O)c1ccc(C2C(C(C)=O)=C(O)C(=O)N2CCO)cc1 (configuration not stated) | -8 | 0.9 | 0.32 | -15 | 127 | 8
COCCNC(C)C(=O)Nc1ccc(Br)cc1 (configuration not stated) | -3 | 1.1 | 0.28 | -6 | 107 | 12
CCOC(=O)CNC(=O)C(Cc1ccccc1)NS(=O)(=O)c1cccs1 (configuration not stated) | 3 | -1 | 0.022 | -6 | 106 | 19
SMILES | MKP-1 inh | M1 antag | M1 agonist | Cdc25B block | HER2 expr 66K | HEK293 NFkB inh
CCN(c1ccccc1)S(=O)(=O)c1ccc(Oc2ccc(-n3ccnc3)cc2)nc1 | 24 | -1.7 | -0.95 | 1 | 77 | 98*
Cc1ccc2[nH]c3c(N4CCOCC4)ncnc3c2c1 | -8 | 0.11 | 1.6 | -14 | 78 | nt
CCSc1nc(-c2ccc(OC)cc2)n(-c2nc3ccccc3s2)n1 | -2 | -0.52 | 1.6 | -5 | 77 | 2
Cn1c(=O)c2c3c(sc2n2c(SCC(=O)c4ccccc4)nnc12)COC(C)(C)C3 | -27 | -2.9* | -0.78 | 6 | 105 | nt
Cc1cc2c(N)cccc2nn1 | 8 | nt | nt | 52* | 95 | 19
CCOC(=O)N1CCC2(CC1)C(C#N)=C(N)Oc1c2c(C)nn1-c1cccc(Cl)c1 | 34 | -1 | -1.5 | -5 | 89 | 11
C=CCn1c(SCC(=O)Nc2cc(C)ccc2OC)nnc1-c1ccco1 | 38 | -0.69 | 0.8 | 5 | 96 | 15
CCOc1ccc(NC(=O)c2cc3n(n2)C(C(F)(F)F)CC(c2ccco2)N3)cc1 (configuration not stated) | 16 | -1 | -1.1 | -12 | 91 | 0
COC(=O)c1sc(S(=O)(=O)N2CCN(c3ccccc3)CC2)c(C(=O)OC)c1C | -5 | 0.4 | -0.033 | 2 | -30* | 16
CCC(C(=O)NC1CCCC1)N(C(=O)Cn1nnc(-c2ccc(C)o2)n1)c1cnc2ccccc2c1 (configuration not stated) | 15 | -0.81 | -1 | 3 | -8.5* | 13
CCc1ccc(NC(=O)N(CCN2CCOCC2)C2CCN(C(C)=O)CC2)cc1 | 9 | 0.48 | -0.54 | -3 | -27* | 6
CCNc1ccc(C(=O)OCC)cc1NC(=O)c1cccc(N(C)C)c1 | 4 | -0.51 | 0.82 | -5 | 154 | 42*
Cc1cccc(-c2c3c(=O)n(C)c(=O)n(C)c3cn2C(C)C)c1 | -11 | 0.38 | 2.8* | 1 | 82 | 16
O=C1/C(=N/n2cnnc2)c2ccccc2N1Cc1ccccc1 | 22 | 0.036 | -1 | 4 | -16* | 10
O=C(O)CCn1c(-c2ccccc2)cc2c1CCCC2=O | 2 | 0.72* | 0.45 | -9 | 143 | 7
CCn1c(SCC(=O)c2ccc(CNC(C)=O)o2)nnc1-c1cccs1 | 27 | 2* | 0.086 | -8 | 97 | 9
CCCCNC(=O)Oc1cccc(N2CCCC2=O)c1 | 15 | 0.0021 | -0.2 | -2 | 95 | nt
N=c1n(CCO)c2ccccc2n1CCOc1ccc(Cl)cc1Cl | 0 | -0.24 | -0.26 | -1 | 2.4* | 8
Cc1cccc(C)c1NC(=O)Cn1c(=O)n(CCCC(=O)NCc2ccco2)c(=O)c2sccc21 | 23 | 2.1 | 0.27 | -14 | 93 | 12
CCc1ccc(-c2nc(CN3CCCC(C(=O)O)C3)c(C)o2)cc1 (configuration not stated) | 6 | -0.42 | -0.67 | 0 | 103 | -7
